Assays:
Type in all cases: functional
DU-145 = assay: Antiproliferative activity against human DU145 cells assessed as reduction in cell growth incubated for 96 hrs by propidium iodide based 2D monolayer assay; conditions: DU-145, 96 h
In short: (§1)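 After 24 h recovery, compound in medium or medium alone (control wells) was added at 10 half-log concentrations from 0.0032 to 100 µM, in triplicate, with at most 0.3% DMSO. After 96 h, wells were PBS-washed, stained with 7 µg/ml PI and 0.1% Triton X-100, and fluorescence read at 530/620 nm. IC50 came from a 4-parameter fit, geometric mean.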

CWR22R = assay: Antiproliferative activity against human 22Rv1 cells assessed as reduction in cell growth incubated for 96 hrs by propidium iodide based 2D monolayer assay; conditions: 22Rv1, 96 h; in short: as §1
LNCaP = assay: Antiproliferative activity against human LNCAP cells assessed as reduction in cell growth incubated for 96 hrs by propidium iodide based 2D monolayer assay; in short: as §1
VCaP = assay: Antiproliferative activity against human VCaP cells assessed as reduction in cell growth incubated for 96 hrs by propidium iodide based 2D monolayer assay
In short: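 VCaP cells in RPMI 1640 with 10% FCS at 37 °C, 5% CO2, seeded 4,000–20,000 cells/well and left 24 h before dosing. Compounds from DMSO stocks were diluted in half-log steps in medium, 10 concentrations 0.0032–100 μM, triplicate wells, max 0.3% DMSO. After 96 h, cells were washed, stained with 7 μg/ml propidium iodide plus 0.1% Triton X-100 for 1–2 h at room temperature, and fluorescence read at ex 530/em 620 nm.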

Row | Compound | IC50 (DU-145) | IC50 (CWR22R) | IC50 (LNCaP) | IC50 (VCaP)
1 | CC1(C)C(=O)N(c2cccc(S(F)(F)(F)(F)F)c2)C(=S)N1c1ccc(C(F)(F)F)cc1 | 39.8 µM | 22.4 µM | 5.2 µM | 54.2 µM
2 | CC1(C)C(=O)N(c2ccc([N+](=O)[O-])c(C(F)(F)F)c2)C(=S)N1c1cccc(S(F)(F)(F)(F)F)c1 | 100 µM | 100 µM | 100 µM | 100 µM
3 | CC1(C)C(=O)N(c2ccc([N+](=O)[O-])c(C(F)(F)F)c2)C(=S)N1c1ccc(S(F)(F)(F)(F)F)cc1 | 100 µM | 100 µM | 13 µM | 100 µM
4 | CC1(C)C(=O)N(c2ccc([N+](=O)[O-])cc2C(F)(F)F)C(=S)N1c1ccc(S(F)(F)(F)(F)F)cc1 | 100 µM | 100 µM | 100 µM | 100 µM
5 | CC1(C)C(=O)N(c2ccc(C#N)c(C(F)(F)F)c2)C(=S)N1c1cccc(S(F)(F)(F)(F)F)c1 | 100 µM | 100 µM | 6.9 µM | 100 µM
6 | CNC(=O)c1ccc(N2C(=S)N(c3cccc(S(F)(F)(F)(F)F)c3)C(=O)C2(C)C)cc1F | 51.1 µM | 37.3 µM | 25.1 µM | 55.8 µM
7 | CC(O)(CSc1cc(C(F)(F)F)cc(C(F)(F)F)c1)C(=O)Nc1cccc(S(F)(F)(F)(F)F)c1 (stereo not given) | 9.4 µM | 4.4 µM | 4.8 µM | 4 µM
8 | CC1(C)C(=O)N(c2ccc(S(F)(F)(F)(F)F)cc2)C(=S)N1c1cccc(C(F)(F)F)c1 | 100 µM | 59.6 µM | 8.8 µM | 100 µM
9 | CC1(C)C(=O)N(c2ccc(S(F)(F)(F)(F)F)cc2)C(=S)N1c1ccc(C(F)(F)F)cc1 | 100 µM | 100 µM | 47.4 µM | 100 µM
10 | CNC(=O)c1ccc(N2C(=S)N(c3ccc(S(F)(F)(F)(F)F)cc3)C(=O)C2(C)C)cc1F | 41.6 µM | 32.1 µM | 23 µM | 31.6 µM
11 | CC1(C)C(=O)N(c2ccc([N+](=O)[O-])cc2C(F)(F)F)C(=S)N1c1cccc(S(F)(F)(F)(F)F)c1 | 100 µM | 43.9 µM | 5.3 µM | 100 µM
12 | CC(O)(CSc1cccc(C(F)(F)F)c1)C(=O)Nc1cccc(S(F)(F)(F)(F)F)c1 (racemic) | 19.1 µM | 12.9 µM | 12.7 µM | 20.2 µM
13 | CC(O)(CSc1ccc(S(F)(F)(F)(F)F)cc1)C(=O)Nc1cccc(S(F)(F)(F)(F)F)c1 (racemic) | 24.8 µM | 13.1 µM | 12.7 µM | 24.1 µM
14 | CC(O)(CSc1ccccc1C(F)(F)F)C(=O)Nc1ccc(S(F)(F)(F)(F)F)cc1 (racemic) | 15.8 µM | 13.2 µM | 12.3 µM | 21 µM
15 | CC(O)(CSc1ccc(S(F)(F)(F)(F)F)cc1)C(=O)Nc1ccc([N+](=O)[O-])c(C(F)(F)F)c1 (racemic) | 13.9 µM | 9.2 µM | 8.7 µM | 10.1 µM
16 | CC(O)(COc1ccc(S(F)(F)(F)(F)F)cc1)C(=O)Nc1ccc(C#N)cc1C(F)(F)F (racemic) | 16 µM | 14.7 µM | 12.3 µM | 25.5 µM
17 | CC(O)(CSc1cccc(S(F)(F)(F)(F)F)c1)C(=O)Nc1ccc(C#N)cc1C(F)(F)F (racemic) | 37.4 µM | 21.6 µM | 17.6 µM | 30.8 µM
18 | CC(O)(CSc1ccc(C(F)(F)F)cc1)C(=O)Nc1ccc(S(F)(F)(F)(F)F)cc1 (racemic) | 28.8 µM | 14.8 µM | 17 µM | 24.8 µM
19 | CC(O)(CSc1ccc(OC(F)(F)F)cc1)C(=O)Nc1cccc(S(F)(F)(F)(F)F)c1 (racemic) | 24.7 µM | 17 µM | 10.3 µM | 28.5 µM
20 | CC(O)(CSc1ccccc1OC(F)(F)F)C(=O)Nc1ccc(S(F)(F)(F)(F)F)cc1 (racemic) | 29 µM | 15 µM | 10.6 µM | 10.1 µM
21 | CC(O)(CSc1cccc(C(F)(F)F)c1)C(=O)Nc1ccc(S(F)(F)(F)(F)F)cc1 (racemic) | 26.2 µM | 23.4 µM | 18.3 µM | 18.8 µM
22 | CC(O)(CSc1cccc(S(F)(F)(F)(F)F)c1)C(=O)Nc1ccc([N+](=O)[O-])c(C(F)(F)F)c1 (racemic) | 13.9 µM | 8.8 µM | 8.6 µM | 9.8 µM
23 | CC(O)(CSc1ccc(F)cc1)C(=O)Nc1ccc(S(F)(F)(F)(F)F)cc1 (racemic) | 25.4 µM | 13.5 µM | 12.5 µM | 23 µM

Row | Compound | IC50 (DU-145) | IC50 (CWR22R) | IC50 (LNCaP) | IC50 (VCaP)
24 | CC(O)(CSc1ccc(C(F)(F)F)cc1)C(=O)Nc1cccc(S(F)(F)(F)(F)F)c1 (racemic) | 27.2 µM | 26.9 µM | 17.5 µM | 27.3 µM
25 | CC(O)(CSc1ccccc1OC(F)(F)F)C(=O)Nc1cccc(S(F)(F)(F)(F)F)c1 (racemic) | 17.5 µM | 13.9 µM | 10 µM | 12.6 µM
26 | CC(O)(CSc1ccc(C(F)(F)F)cn1)C(=O)Nc1ccc(S(F)(F)(F)(F)F)cc1 (racemic) | 30.7 µM | 20 µM | 12.3 µM | 19 µM
27 | CC(O)(COc1ccc(S(F)(F)(F)(F)F)cc1)C(=O)Nc1ccc([N+](=O)[O-])c(C(F)(F)F)c1 (racemic) | 21.2 µM | 14.1 µM | 100 µM | 100 µM
28 | CC(O)(CSc1ccc(S(F)(F)(F)(F)F)cc1)C(=O)Nc1ccc([N+](=O)[O-])cc1C(F)(F)F (racemic) | 14.5 µM | 13.1 µM | 10.3 µM | 26.3 µM
29 | CC(O)(COc1ccc(S(F)(F)(F)(F)F)cc1)C(=O)Nc1ccc([N+](=O)[O-])cc1C(F)(F)F (racemic) | 15.4 µM | 17.1 µM | 14.8 µM | 26.1 µM
30 | CC(O)(CSc1ccc(S(F)(F)(F)(F)F)cc1)C(=O)Nc1ccc(C#N)cc1C(F)(F)F (racemic) | 17.7 µM | 13.2 µM | 15.1 µM | 20.5 µM
31 | CC(O)(CSc1cccc(OC(F)(F)F)c1)C(=O)Nc1ccc(S(F)(F)(F)(F)F)cc1 (racemic) | 23.8 µM | 14 µM | 12.8 µM | 13.8 µM
32 | CC(O)(CSc1cccc(S(F)(F)(F)(F)F)c1)C(=O)Nc1ccc([N+](=O)[O-])cc1C(F)(F)F (racemic) | 18.9 µM | 17.5 µM | 12.7 µM | 28.8 µM
33 | CC(O)(CSc1cccc(S(F)(F)(F)(F)F)c1)C(=O)Nc1ccc(C#N)c(C(F)(F)F)c1 (racemic) | 32.7 µM | 20.4 µM | 14.5 µM | 31.7 µM
34 | CC(O)(CSc1ccc(OC(F)(F)F)cc1)C(=O)Nc1ccc(S(F)(F)(F)(F)F)cc1 (racemic) | 12.5 µM | 14.9 µM | 16.1 µM | 16 µM
35 | CC(O)(COc1ccc(S(F)(F)(F)(F)F)cc1)C(=O)Nc1ccc(C#N)c(C(F)(F)F)c1 (racemic) | 25.5 µM | 28.2 µM | 11.5 µM | 30.1 µM
36 | CC(O)(CSc1cccc(S(F)(F)(F)(F)F)c1)C(=O)Nc1ccc(S(F)(F)(F)(F)F)cc1 (racemic) | 17.3 µM | 17.7 µM | 25 µM | 28.2 µM
37 | CC(O)(COc1cccc(S(F)(F)(F)(F)F)c1)C(=O)Nc1ccc(C#N)c(C(F)(F)F)c1 (racemic) | 16 µM | 10.7 µM | 9.8 µM | 8 µM
38 | CC(O)(CSc1ccc(S(F)(F)(F)(F)F)cc1)C(=O)Nc1ccc(S(F)(F)(F)(F)F)cc1 (racemic) | 22.3 µM | 24.4 µM | 18.3 µM | 28 µM
39 | CC(O)(CSc1cccc(OC(F)(F)F)c1)C(=O)Nc1cccc(S(F)(F)(F)(F)F)c1 (racemic) | 25 µM | 18.7 µM | 10.9 µM | 17.5 µM
40 | CC(O)(CSc1cc(C(F)(F)F)cc(C(F)(F)F)c1)C(=O)Nc1ccc(S(F)(F)(F)(F)F)cc1 (racemic) | 29.7 µM | 15.8 µM | 17.6 µM | 19.4 µM
41 | CC(O)(CSc1ccccc1C(F)(F)F)C(=O)Nc1cccc(S(F)(F)(F)(F)F)c1 (racemic) | 15.8 µM | 13.2 µM | 12.3 µM | 21 µM
42 | CC(O)(CSc1cccc(S(F)(F)(F)(F)F)c1)C(=O)Nc1cccc(S(F)(F)(F)(F)F)c1 (racemic) | 30.3 µM | 17.2 µM | 12.9 µM | 29 µM
43 | CC(O)(COc1cccc(S(F)(F)(F)(F)F)c1)C(=O)Nc1ccc(C#N)cc1C(F)(F)F (racemic) | 16.3 µM | 11.6 µM | 9.9 µM | 10.3 µM
44 | CC(O)(CSc1ccc(S(F)(F)(F)(F)F)cc1)C(=O)Nc1ccc(C#N)c(C(F)(F)F)c1 (racemic) | 27.9 µM | 18.1 µM | 16.9 µM | 30.2 µM
45 | CC(O)(CSc1ccc(F)cc1)C(=O)Nc1cccc(S(F)(F)(F)(F)F)c1 (racemic) | 38.5 µM | 30.2 µM | 26.9 µM | 21.9 µM

Reference: ChEMBL document CHEMBL4364301 (Eur J Med Chem, 2019)
